Source: ChEMBL document CHEMBL3351667, “A chemical tuned strategy to develop novel irreversible EGFR-TK inhibitors with improved safety and pharmacokinetic profiles” (J Med Chem, 2014)

Columns and labels:
[1] = Intrinsic clearance in human liver microsomes assessed per mg protein at 1 uM in presence of NADPH after 0.5 to 30 mins by LC/MS/MS method; format: ADME; conditions: read-out: CLH
Mus musculus [2] = test: Apparent volume of distribution in BALB/c mouse at 10 mg/kg, po after 24 hrs by LC/MS/MS method; format: ADME, organism-based; parameters: dose 10 mg/kg, route oral; conditions: in vivo
[3] = Intrinsic clearance in rat liver microsomes assessed per mg protein at 1 uM in presence of NADPH after 0.5 to 30 mins by LC/MS/MS method; format: ADME; conditions: read-out: CLH
Mus musculus [4] = test: (§1) AUC (0 to infinity) in BALB/c mouse at 10 mg/kg, po after 24 hrs by LC/MS/MS method; format: ADME, organism-based, Plasma; parameters: dose 10 mg/kg, route oral, time infinity; conditions: in vivo, 24 h
SW-620 = test: Growth inhibition of human SW620 cells at 5 uM; format: functional; conditions: read-out: GI
[5] = Intrinsic clearance in monkey liver microsomes assessed per mg protein at 1 uM in presence of NADPH after 0.5 to 30 mins by LC/MS/MS method; format: ADME, Macaca mulatta; conditions: rhesus monkey, read-out: CLH
Mus musculus [6] = test: (§2) Apparent clearance in BALB/c mouse at 10 mg/kg, po after 24 hrs by LC/MS/MS method; format: ADME, organism-based; parameters: dose 10 mg/kg, route oral; conditions: in vivo, 24 h
NCI-H1975 = test: Antitumor activity against human NCI-H1975 cells xenografted in nude mouse assessed as reduction in tumor growth at 30 mg/kg/day, ig relative to untreated control; format: functional; conditions: route intragastric
[7] = Oral bioavailability in BALB/c mouse at 10 mg/kg after 24 hrs by LC/MS/MS method; format: ADME, organism-based; conditions: in vivo
[8] = Cmax in BALB/c mouse at 10 mg/kg, po after 24 hrs by LC/MS/MS method; format: ADME, organism-based; parameters: dose 10 mg/kg, route oral; conditions: in vivo
[9] = Intrinsic clearance in dog liver microsomes assessed per mg protein at 1 uM in presence of NADPH after 0.5 to 30 mins by LC/MS/MS method; format: ADME, Canis lupus familiaris; conditions: read-out: CLH
[10] = Intrinsic clearance in mouse liver microsomes assessed per mg protein at 1 uM in presence of NADPH after 0.5 to 30 mins by LC/MS/MS method; format: ADME; conditions: read-out: CLH
[11] = AUC (0 to infinity) in BALB/c mouse at 5 mg/kg, po after 24 hrs by LC/MS/MS method; format: ADME, organism-based, Plasma; parameters: time infinity, dose 5 mg/kg, route oral; conditions: BALB/c, plasma
Cytochrome P450 1A2 = target: T1, Cytochrome P450 1A2 (Homo sapiens, UniProt P05177); test: Inhibition of CYP1A2 in human hepatic microsomes after 20 mins by LC/MS/MS method; format: ADME, Liver
T1 sequence (P05177 whole entry): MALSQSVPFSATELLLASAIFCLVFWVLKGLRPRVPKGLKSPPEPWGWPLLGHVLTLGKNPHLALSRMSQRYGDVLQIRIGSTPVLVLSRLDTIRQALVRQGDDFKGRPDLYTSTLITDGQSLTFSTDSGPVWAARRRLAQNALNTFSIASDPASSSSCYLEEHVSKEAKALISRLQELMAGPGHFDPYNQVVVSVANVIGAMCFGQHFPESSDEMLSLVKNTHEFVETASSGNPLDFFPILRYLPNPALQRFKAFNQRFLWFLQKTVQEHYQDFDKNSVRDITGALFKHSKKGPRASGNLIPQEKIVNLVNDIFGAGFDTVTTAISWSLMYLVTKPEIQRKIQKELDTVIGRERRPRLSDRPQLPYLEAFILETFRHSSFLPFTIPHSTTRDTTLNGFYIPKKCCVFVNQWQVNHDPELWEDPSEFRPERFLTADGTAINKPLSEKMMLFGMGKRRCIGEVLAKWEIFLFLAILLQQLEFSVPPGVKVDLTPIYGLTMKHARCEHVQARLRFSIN

hERG (KCNH2) [12] = target: T2, hERG (KCNH2) (Homo sapiens, UniProt Q12809); test: Inhibition of human ERG assessed as reduction in channel currents at 10 uM
T2 sequence (Q12809 whole entry): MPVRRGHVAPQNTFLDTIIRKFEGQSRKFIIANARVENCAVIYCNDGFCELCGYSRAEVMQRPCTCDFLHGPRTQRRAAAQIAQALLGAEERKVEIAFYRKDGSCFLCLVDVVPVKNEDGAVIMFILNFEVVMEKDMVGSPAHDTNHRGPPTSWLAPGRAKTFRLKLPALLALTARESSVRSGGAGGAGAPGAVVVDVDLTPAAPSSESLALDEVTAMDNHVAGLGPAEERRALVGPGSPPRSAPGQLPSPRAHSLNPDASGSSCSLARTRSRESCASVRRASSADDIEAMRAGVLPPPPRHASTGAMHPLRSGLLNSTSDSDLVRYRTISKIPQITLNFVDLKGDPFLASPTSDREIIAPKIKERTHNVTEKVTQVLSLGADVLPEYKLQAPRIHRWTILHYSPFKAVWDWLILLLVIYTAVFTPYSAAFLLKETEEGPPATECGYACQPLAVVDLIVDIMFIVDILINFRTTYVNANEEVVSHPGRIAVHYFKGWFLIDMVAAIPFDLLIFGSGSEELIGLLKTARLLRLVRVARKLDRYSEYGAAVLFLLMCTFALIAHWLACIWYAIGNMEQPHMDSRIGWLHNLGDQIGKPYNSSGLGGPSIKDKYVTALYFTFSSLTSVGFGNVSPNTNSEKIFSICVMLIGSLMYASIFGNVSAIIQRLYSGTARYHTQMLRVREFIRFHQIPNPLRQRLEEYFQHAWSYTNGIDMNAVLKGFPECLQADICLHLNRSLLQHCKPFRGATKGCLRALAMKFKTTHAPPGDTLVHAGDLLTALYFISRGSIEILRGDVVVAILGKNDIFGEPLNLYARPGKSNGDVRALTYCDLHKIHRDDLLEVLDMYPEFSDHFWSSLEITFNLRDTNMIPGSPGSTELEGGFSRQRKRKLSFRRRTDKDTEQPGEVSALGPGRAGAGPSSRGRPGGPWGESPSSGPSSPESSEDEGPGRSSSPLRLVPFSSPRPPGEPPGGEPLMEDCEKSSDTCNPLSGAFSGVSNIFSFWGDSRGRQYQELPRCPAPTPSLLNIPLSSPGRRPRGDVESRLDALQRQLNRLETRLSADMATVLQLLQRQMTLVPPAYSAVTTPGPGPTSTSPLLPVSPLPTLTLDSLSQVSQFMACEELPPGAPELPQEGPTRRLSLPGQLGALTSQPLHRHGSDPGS

[13] = Oral bioavailability in BALB/c mouse at 5 mg/kg after 24 hrs by LC/MS/MS method; format: ADME, organism-based; conditions: in vivo
A-431 = test: cells; format: functional, cell-based; conditions: Homo sapiens, A-431, 48 h
Mus musculus [14] = test: Apparent volume of distribution in BALB/c mouse at 5 mg/kg, po after 24 hrs by LC/MS/MS method; format: ADME, organism-based; parameters: dose 5 mg/kg, route oral; conditions: in vivo
[15] = Ratio of drug level in brain to plasma in BALB/c mouse at 30 mg/kg, po after 6 hrs by LC/MS/MS method; format: ADME, organism-based; parameters: dose 30 mg/kg, route oral; conditions: read-out: BPR
How it was run: (§3)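 BALB/c mice received a single oral dose of 30 mg/kg. Drug concentrations in lung, brain and plasma were measured at multiple time points over 6 h. Mean tissue levels are expressed as a lung/plasma/brain ratio, with plasma set to 1.0.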

Cytochrome P450 2C9 = Cytochrome P450 2C9 (Homo sapiens, UniProt P11712); test: Inhibition of CYP2C9 in human hepatic microsomes after 20 mins by LC/MS/MS method; format: ADME, Liver
Sequence of Cytochrome P450 2C9 (P11712 whole entry): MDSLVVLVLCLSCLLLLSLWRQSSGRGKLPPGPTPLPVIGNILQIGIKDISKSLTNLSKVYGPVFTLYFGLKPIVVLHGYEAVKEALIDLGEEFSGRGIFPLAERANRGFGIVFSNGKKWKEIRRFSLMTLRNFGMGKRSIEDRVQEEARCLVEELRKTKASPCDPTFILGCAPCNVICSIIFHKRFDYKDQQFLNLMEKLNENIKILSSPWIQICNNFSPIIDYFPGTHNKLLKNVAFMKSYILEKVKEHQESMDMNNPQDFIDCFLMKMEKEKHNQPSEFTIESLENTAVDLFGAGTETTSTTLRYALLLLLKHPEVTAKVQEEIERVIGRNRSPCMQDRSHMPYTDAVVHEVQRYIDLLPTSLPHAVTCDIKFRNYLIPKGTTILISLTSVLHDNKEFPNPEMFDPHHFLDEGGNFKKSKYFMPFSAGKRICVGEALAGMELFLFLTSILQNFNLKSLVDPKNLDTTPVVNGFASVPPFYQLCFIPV

[16] = Ratio of drug level in lung to plasma in BALB/c mouse at 30 mg/kg, po after 6 hrs by LC/MS/MS method; format: ADME, organism-based; parameters: dose 30 mg/kg, route oral; how it was run: as §3
[17] = Cmax in BALB/c mouse at 5 mg/kg, po after 24 hrs by LC/MS/MS method; format: ADME, organism-based; parameters: dose 5 mg/kg, route oral; conditions: in vivo
Cytochrome P450 2D6 = Cytochrome P450 2D6 (Homo sapiens, UniProt P10635); test: Inhibition of CYP2D6 in human hepatic microsomes after 20 mins by LC/MS/MS method; format: ADME, Liver
Sequence of Cytochrome P450 2D6 (P10635 whole entry): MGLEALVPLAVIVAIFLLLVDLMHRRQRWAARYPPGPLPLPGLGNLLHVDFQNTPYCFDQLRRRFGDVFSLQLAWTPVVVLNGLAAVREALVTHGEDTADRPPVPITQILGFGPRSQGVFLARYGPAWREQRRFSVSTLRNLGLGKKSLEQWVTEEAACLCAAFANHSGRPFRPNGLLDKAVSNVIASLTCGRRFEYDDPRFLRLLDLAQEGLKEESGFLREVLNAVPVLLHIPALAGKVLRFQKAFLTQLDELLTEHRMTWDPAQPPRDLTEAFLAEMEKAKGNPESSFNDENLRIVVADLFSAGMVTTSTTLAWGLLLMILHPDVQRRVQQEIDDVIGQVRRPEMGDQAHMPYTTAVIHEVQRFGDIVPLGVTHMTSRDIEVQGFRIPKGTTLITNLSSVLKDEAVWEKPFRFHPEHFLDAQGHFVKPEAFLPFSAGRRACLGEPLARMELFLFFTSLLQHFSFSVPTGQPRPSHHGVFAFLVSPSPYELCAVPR

[18] = Apparent clearance in BALB/c mouse at 5 mg/kg, po after 24 hrs by LC/MS/MS method; format: ADME, organism-based; parameters: dose 5 mg/kg, route oral; conditions: BALB/c, in vivo, read-out: CL(app)
hERG (KCNH2) [19] = target: T2, hERG (KCNH2); test: Inhibition of human ERG assessed as reduction in channel currents at 1 uM
Cytochrome P450 2C19 = Cytochrome P450 2C19 (Homo sapiens, UniProt P33261); test: Inhibition of CYP2C19 in human hepatic microsomes after 20 mins by LC/MS/MS method; format: ADME, Liver
Sequence of Cytochrome P450 2C19 (P33261 whole entry): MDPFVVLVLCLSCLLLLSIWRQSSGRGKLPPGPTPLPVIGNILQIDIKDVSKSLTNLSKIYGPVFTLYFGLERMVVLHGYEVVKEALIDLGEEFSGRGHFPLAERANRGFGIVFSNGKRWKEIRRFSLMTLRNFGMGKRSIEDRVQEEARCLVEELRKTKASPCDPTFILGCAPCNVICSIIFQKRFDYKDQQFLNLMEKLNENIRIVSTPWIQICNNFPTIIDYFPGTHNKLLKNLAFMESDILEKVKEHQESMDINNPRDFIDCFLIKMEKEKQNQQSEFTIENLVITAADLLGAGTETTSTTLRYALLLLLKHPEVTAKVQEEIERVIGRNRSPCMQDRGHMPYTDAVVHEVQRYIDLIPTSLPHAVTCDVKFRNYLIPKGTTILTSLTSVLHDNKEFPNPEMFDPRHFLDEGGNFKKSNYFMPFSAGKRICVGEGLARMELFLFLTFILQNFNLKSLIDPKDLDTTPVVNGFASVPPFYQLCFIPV

Cytochrome P450 3A4 = Cytochrome P450 3A4 (Homo sapiens, UniProt P08684); test: Inhibition of CYP3A4 in human hepatic microsomes after 20 mins by LC/MS/MS method; format: ADME, Liver
Sequence of Cytochrome P450 3A4 (P08684 whole entry): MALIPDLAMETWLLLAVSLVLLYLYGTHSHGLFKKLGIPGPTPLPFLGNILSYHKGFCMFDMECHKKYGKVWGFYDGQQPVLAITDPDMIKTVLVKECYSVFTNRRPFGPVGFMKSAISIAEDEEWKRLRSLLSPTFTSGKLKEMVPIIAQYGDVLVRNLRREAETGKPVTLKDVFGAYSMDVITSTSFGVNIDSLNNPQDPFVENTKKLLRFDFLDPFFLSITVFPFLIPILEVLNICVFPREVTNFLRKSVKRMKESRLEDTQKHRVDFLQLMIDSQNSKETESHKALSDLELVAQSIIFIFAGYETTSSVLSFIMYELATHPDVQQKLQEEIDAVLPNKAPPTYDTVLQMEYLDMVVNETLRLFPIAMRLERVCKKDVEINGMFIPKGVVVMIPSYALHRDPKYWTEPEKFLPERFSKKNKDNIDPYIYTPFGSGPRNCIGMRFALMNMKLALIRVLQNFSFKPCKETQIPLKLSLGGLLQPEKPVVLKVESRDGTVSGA

[20] = target: Hepatocyte growth factor receptor (Homo sapiens, UniProt P08581); test: Inhibition of wild type c-Met (unknown origin) incubated for 5 mins by HTRF assay
[21] = target: Tyrosine-protein kinase SYK (Homo sapiens, UniProt P43405); test: Inhibition of wild type SYK (unknown origin) incubated for 5 mins by HTRF assay
[22] = target: Tyrosine-protein kinase ABL1 (Homo sapiens, UniProt P00519); test: Inhibition of wild type ABL (unknown origin) incubated for 5 mins by HTRF assay
[23] = target: RAC-beta serine/threonine-protein kinase (Homo sapiens, UniProt P31751); test: Inhibition of wild type AKT2 (unknown origin) incubated for 5 mins by HTRF assay
[24] = target: Fibroblast growth factor receptor 2 (Homo sapiens, UniProt P21802); test: Inhibition of wild type FGFR2 (unknown origin) incubated for 5 mins by HTRF assay
[25] = as §1; format: ADME, organism-based, Plasma; parameters: dose 10 mg/kg, route oral, time infinity; conditions: BALB/c, plasma
[26] = as §2; format: ADME, organism-based; parameters: dose 10 mg/kg, route oral; conditions: BALB/c, in vivo, read-out: CL(app)
[27] = target: Tyrosine-protein kinase JAK2 (Homo sapiens, UniProt O60674); test: Inhibition of wild type JAK2 (unknown origin) incubated for 5 mins by HTRF assay
[28] = target: Proto-oncogene tyrosine-protein kinase Src (Homo sapiens, UniProt P12931); test: Inhibition of wild type SRC (unknown origin) incubated for 5 mins by HTRF assay
[29] = target: RAC-alpha serine/threonine-protein kinase (Homo sapiens, UniProt P31749); test: Inhibition of wild type AKT1 (unknown origin) incubated for 5 mins by HTRF assay
Sequence of RAC-alpha serine/threonine-protein kinase (P31749 whole entry): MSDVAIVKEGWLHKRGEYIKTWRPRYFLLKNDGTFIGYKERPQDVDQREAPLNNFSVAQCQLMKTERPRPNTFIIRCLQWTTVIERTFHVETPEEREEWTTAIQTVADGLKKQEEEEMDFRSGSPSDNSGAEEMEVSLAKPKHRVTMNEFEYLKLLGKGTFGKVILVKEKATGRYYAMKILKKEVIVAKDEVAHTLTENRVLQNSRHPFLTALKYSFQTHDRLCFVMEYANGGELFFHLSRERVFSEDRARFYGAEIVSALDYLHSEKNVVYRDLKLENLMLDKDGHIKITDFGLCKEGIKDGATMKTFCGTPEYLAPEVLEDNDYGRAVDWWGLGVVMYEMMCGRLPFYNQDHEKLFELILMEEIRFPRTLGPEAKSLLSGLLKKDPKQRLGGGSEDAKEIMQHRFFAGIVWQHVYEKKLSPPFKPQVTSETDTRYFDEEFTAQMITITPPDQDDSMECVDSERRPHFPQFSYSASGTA

[30] = target: Platelet-derived growth factor receptor beta (Homo sapiens, UniProt P09619); test: Inhibition of wild type PDGFRbeta (unknown origin) incubated for 5 mins by HTRF assay
[31] = target: Receptor-type tyrosine-protein kinase FLT3 (Homo sapiens, UniProt P36888); test: Inhibition of wild type FLT3 (unknown origin) incubated for 5 mins by HTRF assay
[32] = target: ALK tyrosine kinase receptor (Homo sapiens, UniProt Q9UM73); test: Inhibition of wild type ALK (unknown origin) incubated for 5 mins by HTRF assay
[33] = target: Epidermal growth factor receptor (Homo sapiens, UniProt P00533);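 also: inhibition of wild-type EGFR read out by HTRF, with a 5 min incubation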
Sequence of Epidermal growth factor receptor (Homo sapiens, UniProt P00533) (P00533 whole entry): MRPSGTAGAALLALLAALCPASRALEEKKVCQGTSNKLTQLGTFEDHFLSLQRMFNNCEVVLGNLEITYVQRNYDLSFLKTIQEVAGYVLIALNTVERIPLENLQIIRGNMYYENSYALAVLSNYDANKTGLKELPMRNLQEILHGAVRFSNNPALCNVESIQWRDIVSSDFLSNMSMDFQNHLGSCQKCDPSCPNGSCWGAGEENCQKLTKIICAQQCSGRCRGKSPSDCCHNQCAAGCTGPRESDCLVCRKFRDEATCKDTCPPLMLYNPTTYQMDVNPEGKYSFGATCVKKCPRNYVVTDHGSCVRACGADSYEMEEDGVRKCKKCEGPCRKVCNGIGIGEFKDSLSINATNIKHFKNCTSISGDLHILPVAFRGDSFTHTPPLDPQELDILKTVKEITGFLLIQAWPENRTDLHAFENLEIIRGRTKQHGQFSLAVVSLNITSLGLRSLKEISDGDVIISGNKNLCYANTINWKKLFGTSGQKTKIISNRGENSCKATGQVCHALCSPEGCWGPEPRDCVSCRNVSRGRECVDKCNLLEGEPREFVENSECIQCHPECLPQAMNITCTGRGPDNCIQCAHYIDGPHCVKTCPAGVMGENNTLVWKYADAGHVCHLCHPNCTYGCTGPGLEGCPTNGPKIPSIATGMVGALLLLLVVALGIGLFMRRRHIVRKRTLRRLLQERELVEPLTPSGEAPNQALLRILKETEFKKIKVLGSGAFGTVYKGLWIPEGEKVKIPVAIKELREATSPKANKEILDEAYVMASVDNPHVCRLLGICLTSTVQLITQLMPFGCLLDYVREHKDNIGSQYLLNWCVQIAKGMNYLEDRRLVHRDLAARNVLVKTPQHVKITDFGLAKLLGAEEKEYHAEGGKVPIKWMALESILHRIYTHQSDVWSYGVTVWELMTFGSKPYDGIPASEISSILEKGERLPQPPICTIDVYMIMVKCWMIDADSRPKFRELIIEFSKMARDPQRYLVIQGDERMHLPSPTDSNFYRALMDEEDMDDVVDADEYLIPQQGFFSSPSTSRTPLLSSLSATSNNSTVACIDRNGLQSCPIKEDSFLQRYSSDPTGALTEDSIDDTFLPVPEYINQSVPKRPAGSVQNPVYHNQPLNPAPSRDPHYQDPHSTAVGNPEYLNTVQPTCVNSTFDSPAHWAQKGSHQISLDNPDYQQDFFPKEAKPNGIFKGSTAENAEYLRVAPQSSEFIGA

[34] = target: Epidermal growth factor receptor (Homo sapiens, UniProt P00533, T790M); format: protein assay
[35] = target: Platelet-derived growth factor receptor alpha (Homo sapiens, UniProt P16234); test: Inhibition of wild type PDGFRalpha (unknown origin) incubated for 5 mins by HTRF assay

Row | Structure (SMILES) | microsomal CLint at 1 µM [1] [µL/min/mg] | Vz (Mus musculus [2]) [L/kg] | microsomal CLint at 1 µM [3] [µL/min/mg] | microsomal CLint at 1 µM [5] [µL/min/mg] | T/C (NCI-H1975) [%] | bioavailability [7] [%] | Cmax [8] [µM] | microsomal CLint at 1 µM [9] [µL/min/mg] | microsomal CLint at 1 µM [10] [µL/min/mg] | IC50 (Cytochrome P450 1A2) [µM] | inhibition at 10 µM (hERG (KCNH2) [12]) [%] | IC50 (Cytochrome P450 2C9) [µM] | IC50 (Cytochrome P450 2D6) [µM] | inhibition at 1 µM (hERG (KCNH2) [19]) [%] | IC50 (Cytochrome P450 2C19) [µM] | IC50 (Cytochrome P450 3A4) [µM] | also measured
1 | CN(C)C/C=C/C(=O)Nc1cc2c(Nc3ccc(F)c(Cl)c3)ncnc2cc1O[C@H]1CCOC1 [AFATINIB] | 8 | 36.2 | 12 | 24 | 30.3 | 37.4 | 0.13 | 9 | 6 | – | – | – | – | – | – | – | AUC (Mus musculus [4]): 29.4 µM·min; inhibition of growth at 5 µM (SW-620): 78%; CL(app) (Mus musculus [6]): 16.2 L/h/kg
2 | COc1cc2ncnc(Nc3ccc(F)c(Cl)c3)c2cc1NC(=O)/C(F)=C/CN1CCCCC1 | 37 | – | 11 | 102 | 67.4 | – | – | 34 | 31 | > 10 | 11.8 | > 10 | > 10 | 0.71 | > 10 | > 10 | AUC(0-inf) [11]: 5.1 µM·h; bioavailability [13]: 105%; IC50 (A-431): 0.46 µM; Vz (Mus musculus [14]): 7.14 L/kg; Kp at 6 h [15]: 2.31; Kp at 6 h [16]: 20; Cmax [17]: 0.83 µM; CL/F [18]: 2.4 L/h/kg
3 | COc1cc2ncnc(Nc3ccc(F)c(Cl)c3)c2cc1NC(=O)/C(F)=C/CN(C)C | 14 | 14 | 18 | 128 | – | 98.5 | 0.79 | 194 | 45 | > 10 | 18.4 | > 10 | > 10 | 2.55 | > 10 | > 10 | IC50 [20]: > 10 µM; IC50 [21]: > 10 µM; IC50 [22]: 2.26 µM; IC50 [23]: > 10 µM; IC50 [24]: > 10 µM; AUC(0-inf) [25]: 7.67 µM·h; CL/F [26]: 3 L/h/kg; IC50 [27]: > 10 µM; IC50 [28]: 1.73 µM; IC50 [29]: > 10 µM; IC50 [30]: 2.1 µM; IC50 [31]: 6.81 µM; IC50 [32]: > 10 µM; IC50 [33]: 0.0002 µM; IC50 [34]: 0.00667 µM; IC50 [35]: 3.6 µM
